Assay outcomes deposited in PubChem BioAssay by several laboratories.
Only a selection was taken, and hits are over-represented in it overall.
T cruzi repl = blocks replication of Trypanosoma cruzi; AID 1885; 300,000 compounds, 1.4% hits; T. cruzi beta-gal in NIH3T3, luminescence, 90 h; inhibition, % (no concentration beside the values);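 active = mean inhibition across valid replicates above about 55%, limit read from the data; inconclusive = mean below that limit but half or more replicates reach it; inactive = mean below it, under half of replicates reach it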;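 note: signal also drops with host cell toxicity which is not excluded here; 0% = plate median of DMSO wells and 100% = zero luminescence signal; higher percent means less beta-gal luminescence so fewer parasites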
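compound dosing = single 50 nL compound addition per well in DMSO | material = NIH/3T3 host cells with β-galactosidase reporter T. cruzi | input = 5,000 host fibroblasts per well | timing = ≥90 h infection period, 3 h prior cell attachment | read-out basis = percent inhibition of parasite-derived β-gal signal | detection = GalScreen β-gal luminescence, detergent lysis, 60 min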
NALP1 yeast inh = NALP1 inhibition. S. cerevisiae NALP1/ASC/caspase-1 growth, X-gal OD620, 72 h. inhibition, % at 10 µM. 280,000 compounds, 0.61% hits. AID 2071; in the data active = inhibition mostly above about 24%, no sharp cut-off; inactive = mostly below about 32%
Lmaj promast = inhibitors of Leishmania major promastigote growth; Leishmania major promastigotes, resazurin fluorescence viability; inhibition, % at 10 µM; 200,000 compounds, 9% hits; AID 1063; in the data active = inhibition above about 50%;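 note: promastigotes grown with compound for 44 hours at 28 °C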
Calb FLC = affects C. albicans growth with fluconazole; growth inhibition, % (concentration not given with the values); AID 1979; C. albicans CaCi-2 + fluconazole, Alamar Blue growth, 48 h; 300,000 compounds, 0.57% hits;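 active = growth inhibition above about 58% in most replicates, limit read from the data, passing the limit was not always enough; inconclusive = exactly half the replicates above a set limit; inactive = most replicates below a set limit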;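 note: all wells also contain fluconazole at 8 µg/ml as a sub-toxic cotreatment; 0% = median of DMSO wells and 100% = median of geldanamycin control wells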
NALP3 yeast inh = NALP3 inhibition in yeast; Yeast reconstituted NLRP3/ASC/caspase-1, beta-gal luminescence, 24 h; inhibition, % at 10 µM; 330,000 compounds, 0.39% hits; AID 2825;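 active = inhibition of 50% or more; inactive = inhibition below 50%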;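 note: plate controls were induced DMSO wells for no effect and uninduced yeast grown without galactose for full effect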
PolyA inh = yeast polyadenylation inhibition | S. cerevisiae SKY197-pL101 polyadenylation reporter, beta-gal luminescence; efflux-impaired pdr1/pdr3 knockout yeast; score 100 = 6 SD above DMSO | 300,000 compounds, 0.02% hits | AID 1875 | activity score, % at 12 µM;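 active = lowest replicate activity score at least 50, where 100 means six control SD above control mean; inconclusive = lowest score under 50 but half or more replicates reach 50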;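 note: yeast exposed to compound for 9 h at 30 °C; higher score means more reporter readthrough which indicates perturbed polyadenylation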
* = called active by the depositor; u = inconclusive; x = no result given.

SMILES	T cruzi repl	NALP1 yeast inh	Lmaj promast	Calb FLC	NALP3 yeast inh	PolyA inh
CN1CCN(Cc2cccc(Oc3ccc(Cl)cc3)c2)CC1	75*	18	100*	-15	9	-9
Cc1cccc(-c2nnc(SCC(=O)N3c4ccccc4CCc4ccccc43)n2C)c1	3	10	91*	14	7	0
CCOc1ccc(C(=O)C(CCC(CN(C)C)C(=O)c2ccc(OCC)cc2)CN(C)C)cc1 (stereo not given)	31	48*	100*	-20	x	-4
O=C(Nc1cccc(Cl)c1)OCc1cncs1	22	1	78*	-8	27	15
COc1ccc(Nc2nnc(-c3ccc(N4CCOCC4)c([N+](=O)[O-])c3)c3ccccc23)cc1	x	-2	57*	x	x	x
CC(=O)NC1C(Oc2ccccc2C)OC2COC(c3ccco3)OC2C1O (stereo not given)	-15	31	2	-4	13	5
COc1ccc(CCN2C(=O)CC(N3CCOCC3)C2=O)cc1 (stereo not given)	-33	-8	-2	-12	1	18
Cc1ccc(OCCC(=O)OCC(=O)Nc2ccc(F)cc2)cc1	-8	x	x	-2	10	4
O=C(N=C1SC2CS(=O)(=O)CC2N1c1ccc(F)cc1F)C1CC1 (stereo not given)	-1	10	x	0	18	3
Cc1c(S(=O)(=O)NC2CCCCC2)c(=O)n(C)c(=O)n1C	2	x	x	-7	9	-4
Cc1ccc(S(=O)(=O)NCCNS(=O)(=O)c2ccc(C)cc2)cc1	2	13	x	8	4	30
CC1CCCC(C)N1C(=O)c1cc(-c2ccc3c(c2)OCO3)on1 (stereo not given)	-2	35	x	-24	28	8
CCOc1ccc(OCC(O)CNC2CCN(Cc3ccccc3)CC2)cc1 (stereo not given)	57*	20	27	0	14	17
CSc1cccc(NC(=S)N(CCCN2CCCC(C)C2)Cc2cccs2)c1 (stereo not given)	18	-8	99*	11	2	2
CC(C)(C)OC(=O)C[C@H]1C/C=C\C[C@H](CC(=O)N[C@H](CO)Cc2ccccc2)C(=O)N[C@H](Cc2ccccc2)COC1=O	x	x	x	x	9	x
O=C(N=Nc1c(O)[nH]c2ccc(Cl)cc12)c1cc(-c2cccs2)nc2ccccc12	22	26	52*	-13	x	11
CCCN(CCC)C(=O)C[n+]1cccc(/C=N/O)c1	-4	15	-4	-14	6	-1
Cc1ccc(-n2c(N)c(S(=O)(=O)c3ccccc3)c3nc4ccccc4nc32)cc1	18	14	57*	3	-11	-3
O=C(Nc1cccc(F)c1)c1ccc(Br)o1	-21	34	68*	-5	40	6
Cc1ccc(S(=O)(=O)NCC(C)n2nc(C)nc2C)cc1 (stereo not given)	-7	-15	x	-1	14	-16
CCCCOC(=O)/C=C/c1c(C)[nH]c(=O)[nH]c1=O	-1	23	52*	0	11	12
O=C(O)CCSc1nnc(SCC(=O)NC2CCS(=O)(=O)C2)s1 (stereo not given)	x	x	x	x	15	x
O=C(CCN1CCOCC1)NNC(=O)/C(=C/c1ccccc1)NC(=O)c1ccccc1	-6	17	-3	-22	-7	3
CCc1ccc(C(=O)NNC(=O)c2c(CC)noc2C)cc1	-4	x	x	-5	10	-12
Cc1ccc(/C=C2\C(=O)ON=C2c2ccccc2)o1	-16	-6	0	-8	-31	6
SMILES	T cruzi repl	NALP1 yeast inh	Lmaj promast	Calb FLC	NALP3 yeast inh	PolyA inh
O=C(CSc1n[nH]c(-c2ccccc2)n1)Nc1ccc(Br)cn1	2	14	54*	12	8	-4
O=C(O)CSCC(=O)N1CCN(Cc2ccc3c(c2)OCO3)CC1	-10	10	x	-12	2	-22
N#Cc1ccc(CSc2nnc(-c3ccncc3)n2CCc2ccccc2)cc1	65*	10	90*	-7	2	-15
CN(C)C(CNC(=O)c1ccc(S(=O)(=O)Nc2cccc(C(F)(F)F)c2)cc1)c1ccco1 (stereo not given)	31	x	x	-29	19	-6
O=C(Nc1cccc(NC(=O)c2ccco2)c1)c1ccccc1	-1	10	x	7	9	-2
N#Cc1cccc(NC(=O)CCNC(=O)c2ccccc2Cl)c1	-9	33	x	-5	13	-17
O=C(Nc1nncs1)c1cc(-c2ccncc2)nc2ccc(Cl)cc12	6	27*	x	0	14	11
CN(C)CCCN(C(=O)c1ccc(Br)s1)c1nc2cc3c(cc2s1)OCCO3	u	x	x	-7	35	23
CC(C)c1nc(N2CCN(C(=O)c3ccccc3)CC2)c(C#N)c2c1COC(C)(C)C2	12	0	74*	1	0	1
COc1ccc(C(=O)CC(Nc2ccc([N+](=O)[O-])cc2)c2ccc(Cl)cc2)cc1 (stereo not given)	64*	15	31	16	11	0
CC(C)NCC(O)COCCOc1ccc(Br)cc1 (stereo not given)	63*	8	13	1	9	-5
Cn1ncc2c(Nc3ccc(Cl)c(Cl)c3)ncnc21	2	7	x	36	-4	u
O=C(COc1ccccc1/C=C\c1[nH]c(=O)[nH]c(=O)c1[N+](=O)[O-])Nc1ccccc1	55*	-7	-6	-13	x	-20
O=C(Cc1cccs1)NCCN1CCOCC1	-19	5	50*	-1	-3	-7
O=[N+]([O-])c1ccc(CSc2ccc(S(=O)(=O)N3CCCCCC3)cn2)cc1	x	x	x	x	29	x
Cc1noc(C)c1C(=O)OCC(=O)Nc1ncc(C(F)(F)F)cc1Cl	x	x	x	x	24	x
CN(c1cccc(NC(=O)Nc2cccc(Cl)c2)c1)S(C)(=O)=O	8	x	7	-15	1	3
O=C(c1cccs1)N1CCN(Cc2ccccc2[N+](=O)[O-])CC1	5	32	76*	3	28	9
COCC(=O)N1CCC(Oc2ccc(C(=O)NC(C)c3nccs3)cc2)CC1 (stereo not given)	-16	9	x	-6	-6	-2
CCN(CC)CCCNc1nc2cc(OC)c(OC)cc2c2nc(-c3cccnc3)nn12	52	-1	101*	-15	17	-5
Cc1ccc(NC(=O)C2CC(=O)N/C(=N/N=C/c3ccco3)S2)cc1 (stereo not given)	6	24	58*	5	3	-1
Fc1cccc2sc(Nc3nc4cc5c(cc4s3)OCCO5)nc12	11	9	49	-4	23	11
